Legend:
CCRF-CEM = assay: Growth inhibition of human CCRF-CEM cells after 48 hrs by SRB assay; assay type: functional
In short: (§1)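 NCI 60-panel five-dose assay at 0.01, 0.1, 1, 10 and 100 μM. Cells in RPMI 1640 with 5% FBS and 2 mM L-glutamine, preincubated 24 h, with time-zero plates TCA-fixed. Drug exposure 48 h at 37 °C. Read by SRB staining at 515 nm. GI50 is the concentration where [(Ti−Tz)/(C−Tz)]×100 = 50, taken from log concentration versus % growth curves.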

EKVX = assay: Growth inhibition of human EKVX cells after 48 hrs by SRB assay; assay type: functional; in short: as §1
NCI-H226 = assay: Growth inhibition of human NCI-H226 cells after 48 hrs by SRB assay; assay type: functional; settings: NCI-H226, 48 h; in short: as §1
NCI-H322M = assay: Growth inhibition of human NCI-H322M cells after 48 hrs by SRB assay; assay type: functional; in short: as §1
HCT-116 = assay: Growth inhibition of human HCT116 cells after 48 hrs by SRB assay; assay type: functional; settings: HCT-116, 48 h; in short: as §1
HT-29 = assay: Growth inhibition of human HT-29 cells after 48 hrs by SRB assay; assay type: functional; settings: HT-29, 48 h; in short: as §1
SF-539 [1] = assay: Growth inhibition of human SF539 cells after 48 hrs by SRB assay; assay type: functional; settings: SF-539, 48 h
In short: (§2)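 NCI-60 panel cells grown in RPMI 1640 with 5% FBS and 2 mM L-glutamine, then seeded at 5000–40,000 cells/well by doubling time and preincubated for 24 h. Compound in DMSO was tested either at 10^-5 M alone or at 0.01–100 μM in five doses, for 48 h at 37 °C. Cells were fixed with cold TCA (10% final), stained with SRB, and read at 515 nm. GI50 was taken from % growth relative to time-zero and control wells.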

Malme-3M = assay: Growth inhibition of human MALME-3M cells after 48 hrs by SRB assay; assay type: functional; in short: as §1
M14 = assay: Growth inhibition of human M14 cells after 48 hrs by SRB assay; assay type: functional; settings: M14, 48 h; in short: as §1
SK-MEL-2 = assay: Growth inhibition of human SK-MEL-2 cells after 48 hrs by SRB assay; assay type: functional; settings: SK-MEL-2, 48 h; in short: as §2
UACC-62 = assay: Growth inhibition of human UACC62 cells after 48 hrs by SRB assay; assay type: functional; settings: UACC-62, 48 h; in short: as §2
OVCAR-3 = assay: Growth inhibition of human OVCAR3 cells after 48 hrs by SRB assay; assay type: functional; settings: OVCAR-3, 48 h; in short: as §1
OVCAR-5 [2] = assay: Growth inhibition of human OVCAR5 cells after 48 hrs by SRB assay; assay type: functional; settings: OVCAR-5, 48 h; in short: as §1
OVCAR-8 = assay: Growth inhibition of human OVCAR8 cells after 48 hrs by SRB assay; assay type: functional; settings: OVCAR-8, 48 h; in short: as §1
CAKI-1 = assay: Growth inhibition of human Caki1 cells after 48 hrs by SRB assay; assay type: functional; settings: CAKI-1, 48 h; in short: as §1
RXF 393 = assay: Growth inhibition of human RXF393 cells after 48 hrs by SRB assay; assay type: functional; settings: RXF 393, 48 h; in short: as §1
DU-145 [3] = assay: Growth inhibition of human DU145 cells after 48 hrs by SRB assay; assay type: functional; settings: DU-145, 48 h; in short: as §1
[4] = Growth inhibition of human Hs 578T cells after 48 hrs by SRB assay; assay type: functional; in short: as §1
T47D [5] = assay: Growth inhibition of human T47D cells after 48 hrs by SRB assay; assay type: functional; in short: as §2
HOP-62 = assay: Cytotoxicity against human HOP62 cells after 48 hrs by SRB assay; assay type: cell-based; settings: hop-62, 48 h
In short: (§3)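 NCI-60 five-dose screen in RPMI 1640 with 5% FBS and 2 mM L-glutamine; 5000–40,000 cells/well, 24 h pre-incubation. DMSO stocks diluted to 0.01, 0.1, 1, 10 and 100 μM final; 48 h at 37 °C, 5% CO2. Fixed with TCA (10% final adherent, 16% suspension), stained with 0.4% SRB, A515. GI50, TGI and LC50 taken from time-zero, control and test absorbances.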

COLO 205 = assay: Cytotoxicity against human COLO205 cells after 48 hrs by SRB assay; assay type: cell-based; settings: colo 205, 48 h; in short: as §3
HCC 2998 = assay: Cytotoxicity against human HCC2998 cells after 48 hrs by SRB assay; assay type: cell-based; settings: hcc 2998, 48 h; in short: as §3
KM12 = assay: Cytotoxicity against human KM12 cells after 48 hrs by SRB assay; assay type: cell-based; settings: km12, 48 h; in short: as §3
SW-620 = assay: Cytotoxicity against human SW620 cells after 48 hrs by SRB assay; assay type: cell-based; settings: sw-620, 48 h
In short: (§4)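 NCI-60 five-dose screen. Cells grown in RPMI 1640 with 5% FBS and 2 mM L-glutamine and pre-incubated 24 h; a time-zero plate is TCA-fixed. Drug added at 0.01, 0.1, 1, 10 and 100 µM (DMSO stock) for 48 h at 37 °C, 5% CO2. Fixed with cold TCA (10% final for adherent, 16% for suspension cells), stained with 0.4% SRB, A515. GI50, TGI and LC50 taken from dose-response curves.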

SF-295 = assay: Cytotoxicity against human SF295 cells after 48 hrs by SRB assay; assay type: cell-based; settings: sf-295, 48 h; in short: as §3
SF-539 [6] = assay: Cytotoxicity against human SF539 cells after 48 hrs by SRB assay; assay type: cell-based; settings: sf-539, 48 h; in short: as §3
U-251 = assay: Cytotoxicity against human U251 cells after 48 hrs by SRB assay; assay type: cell-based; settings: u-251, 48 h; in short: as §4
LOX IMVI = assay: Cytotoxicity against human LOXIMVI cells after 48 hrs by SRB assay; assay type: cell-based; in short: as §3
SK-MEL-5 = assay: Cytotoxicity against human SK-MEL-5 cells after 48 hrs by SRB assay; assay type: cell-based; settings: sk-mel-5, 48 h; in short: as §3
UACC-257 = assay: Cytotoxicity against human UACC257 cells after 48 hrs by SRB assay; assay type: cell-based; settings: uacc-257, 48 h; in short: as §4
OVCAR-4 = assay: Cytotoxicity against human OVCAR4 cells after 48 hrs by SRB assay; assay type: cell-based; settings: ovcar-4, 48 h; in short: as §3
OVCAR-5 [7] = assay: Cytotoxicity against human OVCAR5 cells after 48 hrs by SRB assay; assay type: cell-based; settings: ovcar-5, 48 h; in short: as §3
DU-145 [8] = assay: Cytotoxicity against human DU145 cells after 48 hrs by SRB assay; assay type: cell-based; settings: du-145, 48 h; in short: as §3
MDA-MB-231 = assay: Cytotoxicity against human MDA-MB-231 cells after 48 hrs by SRB assay; assay type: cell-based; settings: mda-mb-231, 48 h; in short: as §3
T47D [9] = assay: Cytotoxicity against human T47D cells after 48 hrs by SRB assay; assay type: cell-based; in short: as §4

Compound: O=c1c2ccccc2nc(-c2ccco2)n1/N=C/c1ccccc1Cl
- GI50 (CCRF-CEM): 11.8 µM
- TGI (CCRF-CEM): > 100 µM
- GI50 (EKVX): 7.23 µM
- TGI (EKVX): > 100 µM
- GI50 (NCI-H226): 4.12 µM
- TGI (NCI-H226): > 100 µM
- GI50 (NCI-H322M): 4.11 µM
- TGI (NCI-H322M): 76.9 µM
- GI50 (HCT-116): 3.32 µM
- TGI (HCT-116): 23.6 µM
- GI50 (HT-29): 3.42 µM
- TGI (HT-29): > 100 µM
- GI50 (SF-539 [1]): 3.28 µM
- TGI (SF-539 [1]): 21.2 µM
- GI50 (Malme-3M): 7.23 µM
- TGI (Malme-3M): > 100 µM
- GI50 (M14): 10.8 µM
- TGI (M14): > 100 µM
- GI50 (SK-MEL-2): 6.86 µM
- TGI (SK-MEL-2): > 100 µM
- GI50 (UACC-62): 6.38 µM
- TGI (UACC-62): > 100 µM
- GI50 (OVCAR-3): 4.12 µM
- TGI (OVCAR-3): 6.87 µM
- GI50 (OVCAR-5 [2]): 5.12 µM
- TGI (OVCAR-5 [2]): > 100 µM
- GI50 (OVCAR-8): 3.98 µM
- TGI (OVCAR-8): 25.8 µM
- GI50 (CAKI-1): 7.99 µM
- TGI (CAKI-1): 34.8 µM
- GI50 (RXF 393): 11.6 µM
- TGI (RXF 393): 42.6 µM
- GI50 (DU-145 [3]): 4.38 µM
- TGI (DU-145 [3]): > 100 µM
- GI50 [4]: 15.2 µM
- TGI [4]: > 100 µM
- GI50 (T47D [5]): 6.89 µM
- TGI (T47D [5]): > 100 µM
- LC50 (HOP-62): > 100 µM
- LC50 (COLO 205): > 100 µM
- LC50 (HCC 2998): > 100 µM
- LC50 (KM12): > 100 µM
- LC50 (SW-620): > 100 µM
- LC50 (SF-295): > 100 µM
- LC50 (SF-539 [6]): > 100 µM
- LC50 (U-251): > 100 µM
- LC50 (LOX IMVI): > 100 µM
- LC50 (SK-MEL-5): > 100 µM
- LC50 (UACC-257): > 100 µM
- LC50 (OVCAR-4): > 100 µM
- LC50 (OVCAR-5 [7]): > 100 µM
- LC50 (DU-145 [8]): > 100 µM
- LC50 (MDA-MB-231): > 100 µM
- LC50 (T47D [9]): > 100 µM
